In ChEMBL document CHEMBL5705905, “Pharmacological targeting of kinases MST1 and MST2 augments tissue repair and regeneration” (Sci Transl Med, 2016):
Activity calls are given as the source filed them. The rule behind the calls is not given here.

Tests used:
[1] = target: T1, Tyrosine-protein kinase JAK1 (Homo sapiens, UniProt P23458); assay: Inhibition of JAK1 JH2domain-pseudokinase (unknown origin) in presence of ATP by enzymatic assay
Mus musculus = assay: Protection against APAP induced liver injury in mouse assessed as decrease in mortality rate at 1 mg/kg, ip administered at 2.5 hrs in the presence of NAC; type: functional, organism-based
[2] = target: Mitogen-activated protein kinase kinase kinase 13 (Homo sapiens) (UniProt O43283); assay: Inhibition of LZK (unknown origin) assessed as remaining activity at 1 uM by Kinome scan method relative to control
[3] = target: Insulin-like growth factor 1 receptor (Homo sapiens) (UniProt P08069); assay: Inhibition of IGF1R (unknown origin) assessed as remaining activity at 1 uM by Kinome scan method relative to control
[4] = target: MAP/microtubule affinity-regulating kinase 4 (Homo sapiens) (UniProt Q96L34); assay: Inhibition of MARK4 (unknown origin) assessed as remaining activity at 1 uM by Kinome scan method relative to control
[5] = target: Fibroblast growth factor receptor 4 (Homo sapiens) (UniProt P22455); assay: Inhibition of FGFR4 (unknown origin) assessed as remaining activity at 1 uM by Kinome scan method relative to control
[6] = target: AP2-associated protein kinase 1 (Homo sapiens) (UniProt Q2M2I8); assay: Inhibition of AAK1 (unknown origin) assessed as remaining activity at 1 uM by Kinome scan method relative to control
How it was run: (§1)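 Active-site-dependent competition-binding (KINOMEscan) panel of 468 kinases, test compound at 1 μM (from a 10 mM DMSO stock). Read-out is ctrl% = (test signal − positive control signal)/(negative control signal − positive control signal) × 100. DMSO is the negative control (100%) and a control compound is the positive control (0%). Lower ctrl% means tighter binding.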

[7] = target: Mitogen-activated protein kinase kinase kinase 4 (Homo sapiens) (UniProt Q9Y6R4); assay: Inhibition of MAP3K4 (unknown origin) assessed as remaining activity at 1 uM by Kinome scan method relative to control
[8] = target: Serine/threonine-protein kinase RIO2 (Homo sapiens) (UniProt Q9BVS4); assay: Inhibition of RIOK2 (unknown origin) assessed as remaining activity at 1 uM by Kinome scan method relative to control
[9] = target: T1, Tyrosine-protein kinase JAK1; assay: Inhibition of JAK1 JH2 domain (unknown origin) assessed as remaining activity at 1 uM by Kinome scan method relative to control
[10] = system: Tyrosine-protein kinase ABL1 (Homo sapiens), P00519 [H396P]; assay: Inhibition of phosphorylated ABL1 H396P mutant (unknown origin) assessed as remaining activity at 1 uM by Kinome scan method relative to control
[11] = target: Serine/threonine-protein kinase pim-1 (Homo sapiens) (UniProt P11309); assay: Inhibition of PIM1 (unknown origin) assessed as remaining activity at 1 uM by Kinome scan method relative to control
[12] = target: Receptor tyrosine-protein kinase erbB-3 (Homo sapiens) (UniProt P21860); assay: Inhibition of ERBB3 (unknown origin) assessed as remaining activity at 1 uM by Kinome scan method relative to control
[13] = system: Mast/stem cell growth factor receptor Kit (Homo sapiens), P10721 [A829P]; assay: Inhibition of KIT A829P mutant (unknown origin) assessed as remaining activity at 1 uM by Kinome scan method relative to control
[14] = target: Tyrosine-protein kinase TXK (Homo sapiens) (UniProt P42681); assay: Inhibition of TXK (unknown origin) assessed as remaining activity at 1 uM by Kinome scan method relative to control
[15] = target: Mitogen-activated protein kinase 1 (Homo sapiens) (UniProt P28482); assay: Inhibition of ERK2 (unknown origin) assessed as remaining activity at 1 uM by Kinome scan method relative to control
[16] = system: Phosphatidylinositol 4,5-bisphosphate 3-kinase catalytic subunit alpha isoform (Homo sapiens), P42336 [H1047L]; assay: Inhibition of PIK3CA H1047L mutant (unknown origin) assessed as remaining activity at 1 uM by Kinome scan method relative to control
Aurora kinase A = Aurora kinase A (Homo sapiens, UniProt O14965); assay: Binding affinity to AURKA (unknown origin) assessed as dissociation constant
[17] = target: Atypical kinase COQ8A, mitochondrial (Homo sapiens) (UniProt Q8NI60); assay: Inhibition of ADCK3 (unknown origin) assessed as remaining activity at 1 uM by Kinome scan method relative to control; how it was run: as §1
[18] = target: Ephrin type-B receptor 1 (Homo sapiens) (UniProt P54762); assay: Inhibition of EPHB1 (unknown origin) assessed as remaining activity at 1 uM by Kinome scan method relative to control
[19] = target: Serine/threonine-protein kinase 32C (Homo sapiens) (UniProt Q86UX6); assay: Inhibition of YANK3 (unknown origin) assessed as remaining activity at 1 uM by Kinome scan method relative to control
[20] = target: Tyrosine-protein kinase ZAP-70 (Homo sapiens) (UniProt P43403); assay: Inhibition of ZAP70 (unknown origin) assessed as remaining activity at 1 uM by Kinome scan method relative to control
[21] = target: Activin receptor type-1-like (Homo sapiens) (UniProt P37023); assay: Inhibition of ACVRL1 (unknown origin) assessed as remaining activity at 1 uM by Kinome scan method relative to control; how it was run: as §1
[22] = target: Cyclin-dependent kinase 4/cyclin D1 (Homo sapiens) (UniProt P11802+P24385); assay: Inhibition of CDK4/cyclinD1 (unknown origin) assessed as remaining activity at 1 uM by Kinome scan method relative to control; type: protein-complex assay
How it was run: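 Active-site-dependent competition-binding profiling (KINOMEscan) at 1 μM against a 468-kinase panel; compound supplied from a 10 mM DMSO stock. Read-out is ctrl% = (test signal − positive control signal)/(negative control signal − positive control signal) × 100. DMSO is the negative control (100%) and a control compound the positive control (0%). Lower ctrl% means tighter binding.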

Primary hepatocyte = assay: Inhibition of MST1/2 (unknown origin) in mouse Primary hepatocyte cells assessed as H2O2 stimulated MST1/2 autophosphorylation level at 1 to 3 uM by immunoblot analysis; type: cell-based; details: dose 1-3 µM
[23] = target: Tyrosine-protein kinase FRK (Homo sapiens) (UniProt P42685); assay: Inhibition of FRK (unknown origin) assessed as remaining activity at 1 uM by Kinome scan method relative to control
[24] = target: Dual specificity testis-specific protein kinase 1 (Homo sapiens) (UniProt Q15569); assay: Inhibition of TESK1 (unknown origin) assessed as remaining activity at 1 uM by Kinome scan method relative to control
[25] = target: Tyrosine-protein kinase Fer (Homo sapiens) (UniProt P16591); assay: Inhibition of FER (unknown origin) assessed as remaining activity at 1 uM by Kinome scan method relative to control
[26] = Half life in male Sprague-Dawley rat at 10 mg/kg, po measured for 24 hrs by LC-MS/MS analysis; type: ADME, organism-based; details: in vivo
How it was run: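 Sprague-Dawley rats, single intravenous or oral dose. Parameters (half-life, AUC, bioavailability) reported in a supplementary table.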

T1 sequence (P23458 whole entry): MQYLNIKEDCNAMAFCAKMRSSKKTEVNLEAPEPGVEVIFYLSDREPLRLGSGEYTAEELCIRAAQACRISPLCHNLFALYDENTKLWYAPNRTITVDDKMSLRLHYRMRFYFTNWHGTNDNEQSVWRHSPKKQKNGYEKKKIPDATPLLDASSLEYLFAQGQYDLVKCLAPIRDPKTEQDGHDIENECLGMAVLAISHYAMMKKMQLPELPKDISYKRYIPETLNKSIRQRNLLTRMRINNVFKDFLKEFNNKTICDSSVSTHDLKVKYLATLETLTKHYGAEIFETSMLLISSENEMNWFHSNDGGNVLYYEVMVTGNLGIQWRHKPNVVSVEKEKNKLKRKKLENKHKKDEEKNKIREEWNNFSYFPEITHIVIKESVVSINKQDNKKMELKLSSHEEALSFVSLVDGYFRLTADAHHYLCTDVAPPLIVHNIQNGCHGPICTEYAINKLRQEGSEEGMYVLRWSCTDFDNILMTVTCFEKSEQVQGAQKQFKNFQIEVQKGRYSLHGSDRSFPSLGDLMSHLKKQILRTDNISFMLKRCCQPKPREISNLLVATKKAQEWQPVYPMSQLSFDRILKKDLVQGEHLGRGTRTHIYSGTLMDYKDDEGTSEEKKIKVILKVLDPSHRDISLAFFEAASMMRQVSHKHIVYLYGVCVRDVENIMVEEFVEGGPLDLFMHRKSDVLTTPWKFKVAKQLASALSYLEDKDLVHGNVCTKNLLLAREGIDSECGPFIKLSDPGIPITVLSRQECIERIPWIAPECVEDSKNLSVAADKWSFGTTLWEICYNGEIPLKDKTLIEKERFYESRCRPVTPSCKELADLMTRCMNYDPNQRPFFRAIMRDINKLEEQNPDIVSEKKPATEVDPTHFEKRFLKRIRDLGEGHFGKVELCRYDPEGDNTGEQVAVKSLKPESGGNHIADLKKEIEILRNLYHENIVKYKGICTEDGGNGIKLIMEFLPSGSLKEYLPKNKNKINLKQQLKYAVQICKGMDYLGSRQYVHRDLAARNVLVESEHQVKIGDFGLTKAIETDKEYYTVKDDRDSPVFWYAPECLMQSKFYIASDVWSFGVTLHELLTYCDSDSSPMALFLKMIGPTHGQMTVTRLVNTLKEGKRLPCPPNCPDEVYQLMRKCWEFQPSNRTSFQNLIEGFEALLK
Chain of Mitogen-activated protein kinase 1 (Homo sapiens) (P28482 whole entry, canonical isoform): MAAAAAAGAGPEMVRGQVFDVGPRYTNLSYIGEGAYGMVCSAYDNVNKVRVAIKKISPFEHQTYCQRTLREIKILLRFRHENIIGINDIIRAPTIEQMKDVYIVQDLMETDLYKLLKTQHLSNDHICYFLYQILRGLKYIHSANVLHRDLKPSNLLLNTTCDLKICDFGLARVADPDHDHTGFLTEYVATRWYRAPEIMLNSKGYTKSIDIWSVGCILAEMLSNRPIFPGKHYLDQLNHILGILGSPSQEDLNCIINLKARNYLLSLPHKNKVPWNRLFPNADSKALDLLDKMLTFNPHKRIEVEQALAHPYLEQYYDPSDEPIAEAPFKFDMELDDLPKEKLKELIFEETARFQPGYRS
Chain of Receptor tyrosine-protein kinase erbB-3 (Homo sapiens) (P21860 whole entry): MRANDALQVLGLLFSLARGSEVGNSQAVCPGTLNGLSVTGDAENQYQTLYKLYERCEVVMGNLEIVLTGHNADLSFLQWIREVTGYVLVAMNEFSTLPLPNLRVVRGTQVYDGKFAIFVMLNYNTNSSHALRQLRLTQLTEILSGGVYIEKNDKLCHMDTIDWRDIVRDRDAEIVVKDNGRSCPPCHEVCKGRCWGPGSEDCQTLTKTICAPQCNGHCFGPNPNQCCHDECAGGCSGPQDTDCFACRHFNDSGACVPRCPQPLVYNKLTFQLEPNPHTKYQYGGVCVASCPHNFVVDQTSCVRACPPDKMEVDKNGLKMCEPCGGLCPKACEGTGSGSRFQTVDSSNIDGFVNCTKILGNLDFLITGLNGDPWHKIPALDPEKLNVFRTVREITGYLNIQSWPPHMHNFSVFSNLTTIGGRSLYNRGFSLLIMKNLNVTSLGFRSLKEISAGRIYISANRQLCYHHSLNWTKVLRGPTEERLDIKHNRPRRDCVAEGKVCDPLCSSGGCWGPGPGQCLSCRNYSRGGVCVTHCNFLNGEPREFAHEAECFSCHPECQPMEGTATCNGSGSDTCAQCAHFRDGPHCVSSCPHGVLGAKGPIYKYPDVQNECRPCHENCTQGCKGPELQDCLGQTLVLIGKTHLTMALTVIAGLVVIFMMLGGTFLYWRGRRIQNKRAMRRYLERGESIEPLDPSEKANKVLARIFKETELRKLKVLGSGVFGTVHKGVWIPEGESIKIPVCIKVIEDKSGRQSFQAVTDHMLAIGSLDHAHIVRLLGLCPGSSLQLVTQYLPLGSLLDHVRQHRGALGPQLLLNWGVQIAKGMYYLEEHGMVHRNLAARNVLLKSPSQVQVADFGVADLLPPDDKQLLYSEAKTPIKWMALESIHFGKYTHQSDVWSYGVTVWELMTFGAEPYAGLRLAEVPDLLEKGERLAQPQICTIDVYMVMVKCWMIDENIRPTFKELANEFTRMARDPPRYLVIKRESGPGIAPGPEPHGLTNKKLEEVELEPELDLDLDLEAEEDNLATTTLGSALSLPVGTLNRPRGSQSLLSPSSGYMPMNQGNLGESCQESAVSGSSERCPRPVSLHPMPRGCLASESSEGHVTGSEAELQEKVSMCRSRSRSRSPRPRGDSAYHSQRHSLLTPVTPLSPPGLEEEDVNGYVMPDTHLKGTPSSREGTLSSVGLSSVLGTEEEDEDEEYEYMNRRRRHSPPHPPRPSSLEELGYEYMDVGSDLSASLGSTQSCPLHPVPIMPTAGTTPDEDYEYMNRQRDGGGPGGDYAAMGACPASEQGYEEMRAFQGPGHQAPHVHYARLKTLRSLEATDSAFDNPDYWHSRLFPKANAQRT
Chain of MAP/microtubule affinity-regulating kinase 4 (Homo sapiens) (Q96L34 whole entry): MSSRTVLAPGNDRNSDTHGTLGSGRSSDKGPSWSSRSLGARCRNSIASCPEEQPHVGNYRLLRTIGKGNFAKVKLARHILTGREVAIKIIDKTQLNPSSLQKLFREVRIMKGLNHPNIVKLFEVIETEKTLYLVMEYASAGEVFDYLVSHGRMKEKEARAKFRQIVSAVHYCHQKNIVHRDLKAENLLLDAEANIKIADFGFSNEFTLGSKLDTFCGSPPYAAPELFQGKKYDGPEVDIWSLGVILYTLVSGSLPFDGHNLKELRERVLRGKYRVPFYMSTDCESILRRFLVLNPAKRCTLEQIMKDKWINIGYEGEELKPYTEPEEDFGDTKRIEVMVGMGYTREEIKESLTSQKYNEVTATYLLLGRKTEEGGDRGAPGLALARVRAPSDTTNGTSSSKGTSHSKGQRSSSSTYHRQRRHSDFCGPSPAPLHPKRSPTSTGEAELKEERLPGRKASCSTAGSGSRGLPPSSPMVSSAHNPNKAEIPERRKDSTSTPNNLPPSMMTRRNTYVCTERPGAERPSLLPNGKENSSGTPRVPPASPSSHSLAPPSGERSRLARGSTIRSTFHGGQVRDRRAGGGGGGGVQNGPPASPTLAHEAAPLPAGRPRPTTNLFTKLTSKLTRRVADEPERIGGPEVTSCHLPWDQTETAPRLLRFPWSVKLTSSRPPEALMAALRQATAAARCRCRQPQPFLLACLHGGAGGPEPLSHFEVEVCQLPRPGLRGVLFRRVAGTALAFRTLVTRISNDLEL
Chain of Serine/threonine-protein kinase RIO2 (Homo sapiens) (Q9BVS4 whole entry, looked up, the tested form may be a part): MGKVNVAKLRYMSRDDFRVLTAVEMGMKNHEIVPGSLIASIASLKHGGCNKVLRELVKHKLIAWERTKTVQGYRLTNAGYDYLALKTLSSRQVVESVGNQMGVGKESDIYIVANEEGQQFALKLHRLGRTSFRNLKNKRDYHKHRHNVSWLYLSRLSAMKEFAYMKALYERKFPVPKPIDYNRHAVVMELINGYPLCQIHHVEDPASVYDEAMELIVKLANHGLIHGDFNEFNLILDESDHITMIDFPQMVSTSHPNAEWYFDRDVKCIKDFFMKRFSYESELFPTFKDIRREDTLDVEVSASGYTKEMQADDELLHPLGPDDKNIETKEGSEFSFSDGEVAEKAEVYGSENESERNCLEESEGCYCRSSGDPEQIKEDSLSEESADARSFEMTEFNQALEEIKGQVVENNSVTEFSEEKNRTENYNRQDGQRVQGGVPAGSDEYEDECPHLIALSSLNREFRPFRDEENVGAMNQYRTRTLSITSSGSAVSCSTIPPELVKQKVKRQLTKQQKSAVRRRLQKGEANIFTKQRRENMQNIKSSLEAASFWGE
Chain of Tyrosine-protein kinase TXK (Homo sapiens) (P42681 whole entry): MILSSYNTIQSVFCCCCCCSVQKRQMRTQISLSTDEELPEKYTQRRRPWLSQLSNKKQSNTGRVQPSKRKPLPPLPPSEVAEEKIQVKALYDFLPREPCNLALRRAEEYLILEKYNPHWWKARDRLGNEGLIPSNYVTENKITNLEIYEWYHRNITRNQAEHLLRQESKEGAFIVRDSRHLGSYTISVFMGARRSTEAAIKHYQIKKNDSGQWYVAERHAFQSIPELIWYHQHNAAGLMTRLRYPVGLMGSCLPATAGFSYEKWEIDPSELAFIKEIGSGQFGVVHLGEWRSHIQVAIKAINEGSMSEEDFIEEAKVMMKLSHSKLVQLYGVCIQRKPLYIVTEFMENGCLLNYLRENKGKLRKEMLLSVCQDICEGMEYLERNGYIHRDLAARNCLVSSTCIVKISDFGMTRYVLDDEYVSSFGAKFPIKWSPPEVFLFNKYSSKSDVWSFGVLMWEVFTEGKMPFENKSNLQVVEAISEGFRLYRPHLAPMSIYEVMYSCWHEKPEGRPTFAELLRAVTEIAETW
Chain of Serine/threonine-protein kinase pim-1 (Homo sapiens) (P11309 whole entry, looked up): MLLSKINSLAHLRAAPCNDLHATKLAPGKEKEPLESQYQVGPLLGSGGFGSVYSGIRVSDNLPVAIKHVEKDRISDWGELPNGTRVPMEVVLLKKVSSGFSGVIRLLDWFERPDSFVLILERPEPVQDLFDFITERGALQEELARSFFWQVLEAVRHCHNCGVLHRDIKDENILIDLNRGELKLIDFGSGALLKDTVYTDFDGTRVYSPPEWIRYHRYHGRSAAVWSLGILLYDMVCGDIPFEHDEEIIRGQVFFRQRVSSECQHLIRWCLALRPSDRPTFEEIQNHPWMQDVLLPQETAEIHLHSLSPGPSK

CN1C(=O)c2sccc2N(C)c2nc(Nc3ccc(S(N)(=O)=O)cc3)ncc21
IC50 [1]: 38.7 nM | Activity (Mus musculus): Active | Activity [2]: 86% | Activity [3]: 94% | Activity [4]: 100% | Activity [5]: 100% | Activity [6]: 100% | Activity [7]: 91% | Activity [8]: 95% | Activity [9]: 4.3% | Activity [10]: 14% | Activity [11]: 100% | Activity [12]: 98% | Activity [13]: 91% | Activity [14]: 90% | Activity [15]: 100% | Activity [16]: 4.6% | Kd (Aurora kinase A): 13 nM | Activity [17]: 92% | Activity [18]: 100% | Activity [19]: 100% | Activity [20]: 90% | Activity [21]: 100% | Activity [22]: 93% | inhibition (Primary hepatocyte): Active | Activity [23]: 100% | Activity [24]: 80% | Activity [25]: 100% | half-life [26]: 5.18 h
